Assay outcomes as filed in PubChem.
Compounds with a hit are over-represented: about 3.7% of the library has one in this group of screens.
ROMK mod = human ROMK K+ channel modulation, primary screen; P48048; Tet-inducible ROMK, thallium flux fluorescence; actives lie on both sides; B-score at 10 µM; actives 2% (n = 130,000); AID 1918;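 active = signal ratio slope over the read window, or its plate-corrected B-score, at least 3 SD from the plate mean, either direction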;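 also: B-score of the F/F0 ratio slope over 7 to 12 s after thallium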
Target sequence (P48048 whole entry, looked up): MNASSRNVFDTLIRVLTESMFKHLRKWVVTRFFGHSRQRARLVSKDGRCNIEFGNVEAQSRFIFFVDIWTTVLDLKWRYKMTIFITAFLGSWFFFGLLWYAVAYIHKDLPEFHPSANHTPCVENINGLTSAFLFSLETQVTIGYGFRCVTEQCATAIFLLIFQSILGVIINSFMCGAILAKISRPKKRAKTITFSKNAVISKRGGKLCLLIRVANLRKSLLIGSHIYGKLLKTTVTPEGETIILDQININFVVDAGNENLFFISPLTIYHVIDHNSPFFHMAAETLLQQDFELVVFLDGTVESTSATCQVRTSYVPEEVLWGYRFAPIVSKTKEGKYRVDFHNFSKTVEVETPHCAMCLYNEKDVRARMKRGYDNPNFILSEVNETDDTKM
DTT redox prof = compounds producing H2O2 with reducing agent – biochemical, NIH compound library profiling, artefact control for MLSCN library redox annotation, primary screen; AID 878; activation, % at 10 µM; DTT-dependent redox cycling H2O2, phenol red/HRP absorbance; 100% = 100 µM peroxide control, 0% = buffer; actives 0.03% (n = 200,000);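 active = activation of at least 50% relative to the plate's high and low controls in the primary single-dose screen; inactive = activation below 50%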;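 also: compound incubated with DTT at 0.8 mM final as the reducing agent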
KCC2 mod = modulators of human KCC2 chloride dependent transport | KCC2 cells, thallium flux FluoZin-2 fluorescence | actives 2.2% (n = 190,000) | AID 1456 | Q9H2X9 | B-score of Tl+ flux slope (higher = more flux/activation; lower = inhibition) at 10 µM;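 active = thallium flux slope and its plate-corrected score both differing from the plate sample mean at a set confidence after two filtering rounds, in either direction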;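 also: slope of fluorescence scaled to starting intensity during 10 to 20 s after thallium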
MT stabilizer = microtubule stabilization, imaging screen; HeLa tubulin immunostaining HCS, 24 h; share of cells brighter than vehicle mean+2SD; % tubulin-high responders, % at 10 µM; actives 0.83% (n = 200,000); AID 2205;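 active = plate Z-score above 3 for both tubulin-high and condensed-nucleus cell shares, with cell loss under 80%, at 10 µM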;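 also: anti alpha tubulin signal scored within the nucleus-defined area of each cell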
bCat nuc transl = modulators of beta-catenin nuclear translocation. HeLa beta-catenin nuclear translocation, immunofluorescence imaging. nuclear translocation activity, % at 5 µM. actives 0.3% (n = 190,000). AID 1665;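 active = nuclear translocation activity above 50% at 5 µM, with a well cell count of 50 or more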;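 also: per-cell ratio of nuclear to cytoplasmic median beta-catenin stain intensity; plate controls were DMSO negative control for no effect and GSK-3 inhibitor IX positive control for full effect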
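Assay system: human HeLa cells, native beta-catenin; doses: 5 µM primary, 0.02–20 µM confirmation; incubation: compound treatment 24 h, 37°C, 5% CO2; technique: fluorescence imaging of beta-catenin antibody stain plus DAPI; measure: % activation, nuclear-to-cytoplasmic median beta-catenin signal ratio per cell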
Starred values were filed as active, the others as inactive; / = no result shown.

SMILES | ROMK mod | DTT redox prof | KCC2 mod | MT stabilizer | bCat nuc transl
CSc1ccc(C(=O)C2CCCN(Cc3ccc(N4CCNC4=O)cc3)C2)cc1 (configuration not stated) | 0.0831 | 0.5 | -0.713 | 13.9* | 6.6
CCOC(=O)c1sc(N)c(C(=O)OC)c1C | -0.846 | -0.6 | -0.542 | 2.7 | 1.5
O=S(=O)(Nc1cc(Cl)ccc1N1CCCCC1)c1cccs1 | -1.05 | -0.5 | / | 2.8 | -1.0
O=C(CN1C(=O)CSc2cc(S(=O)(=O)N3CCCCCC3)ccc21)NCCc1ccccc1 | -5.51* | -0.4 | -7.81* | 2.7 | 3.1
C[C@@H]1CN(c2nc3nonc3nc2N2CCSCC2)C[C@H](C)O1 | 0.62 | -1.7 | 0.361 | 3.3 | -2.7
COc1ccccc1N1CCN(C(=O)c2oc3ccc(Br)cc3c2C)CC1 | 1.15 | 0.2 | 0.448 | 14.7* | 22.6
Cc1nn(-c2ccccc2)c(C)c1/C=N/NC(=O)c1cc(-c2ccccc2)n[nH]1 | / | 1.9 | / | 14.0* | 80.3*
COC(=O)c1ccc(-n2cc(-c3ccc(OC)cc3)[nH]c2=S)cc1 | -0.0692 | -1.1 | 8.83* | 3.8 | /
O=C(Nc1nc2c(cc3c4c(cccc42)CC3)s1)c1ccccc1Cl | / | -0.1 | -0.188 | 4.5 | -0.5
CC(=O)NC1=NN(C(C)=O)C(C)(CS(=O)(=O)c2ccc3ccccc3c2)S1 (configuration not stated) | 1.14 | 0.7 | 0.441 | 4.8 | 2.6
O=C(Nc1ccc(Br)cn1)c1ccc2nccnc2c1 | / | -1.4 | / | 11.6* | /
Cc1ccccc1NS(=O)(=O)c1ccc(N2CCCC2=O)cc1 | / | 1.8 | -0.228 | 37.0* | 100.2*
c1ccc(CCNc2ccnc3cc4ccccc4cc23)cc1 | -1.27 | -0.4 | -0.659 | 30.9* | 2.2
CCOc1ccc(-n2c3nc4ccccc4nc3c3c(=O)n(Cc4ccco4)cnc32)cc1 | 1.08 | 0.9 | 2.78* | 7.4 | /
COc1ccccc1C1CC(c2ccc(Br)cc2)=NN1C(=O)c1cccnc1 (configuration not stated) | / | 0.4 | -0.824 | 14.9* | 83.1*
Cc1cccc(NC2=NC(=S)N(c3ccc(C(=O)O)cc3)C23CCCCC3)c1 | / | 2.3 | -0.00649 | 2.8 | -2.2
CCOc1ccc(-c2nc(C#N)c(NCc3ccc4c(c3)OCO4)o2)cc1 | / | 0.3 | -0.296 | 1.7 | 1.1
Cc1c(C(=O)C(=O)N2CCCc3ccccc32)c2ccccc2n1C | / | 0.3 | -2.04 | 29.6* | 0.8
Cc1ccc(C(C[N+](=O)[O-])c2c(-c3ccccc3O)[nH][nH]c2=O)cc1 (configuration not stated) | -1.5 | -0.2 | 0.485 | 2.1 | -0.3
CCC1C/C(=C\c2cccnc2)C(=O)/C(=C/c2cccnc2)C1 (configuration not stated) | -4.29* | -0.5 | -0.299 | 45.5* | -1.1
Cc1cccc(C)c1NC(=S)N(CCCN1CCOCC1)Cc1cccnc1 | -0.255 | -0.1 | 0.489 | 1.7 | -0.9
C=CCn1c(=S)[nH]c2scc(-c3ccc(C)o3)c2c1=O | 7.49* | -0.4 | 61* | 5.2 | -2.1
Cc1cccc(NC(=S)c2nc3ccccc3s2)c1 | -0.942 | -4.5 | 3.34* | 2.6 | 1.5
Cc1ccccc1OCC(O)CN1CCN(CCN2C(=O)c3cccc4cccc(c34)C2=O)CC1 (configuration not stated) | / | 0.7 | 0.0385 | 3.2 | -0.3
O=[N+]([O-])c1ccc2c(c1)nc1n2CCCCC1 | -1.32 | 0.4 | 0.622 | 5.4 | 1.8
SMILES | ROMK mod | DTT redox prof | KCC2 mod | MT stabilizer | bCat nuc transl
Cc1ccc(S(=O)(=O)CCNC(=O)Cc2ccc(Cl)cc2)cc1 | -0.669 | 0.0 | -0.262 | 3.3 | 0.0
O=S(=O)(Nc1ccccc1N1CCCCC1)c1ccc(Cl)s1 | / | 1.5 | 12.1* | 3.2 | /
COc1ccc(OC)c(NS(=O)(=O)c2ccc(N3CCCC3=O)cc2)c1 | 2.31 | 0.1 | / | 22.3* | 146.8*
CCCOC(=O)c1c(NC(=O)C2C3C=CC(C3)C2C(=O)O)sc2c1CCC(C)C2 (configuration not stated) | 3.46* | -0.2 | -3.1* | 1.1 | 4.2
Cc1nn2cc(-c3cccc(Cl)c3)cnc2c1Br | 1.88 | -0.3 | 0.619 | 16.0* | 0.9
O=C(NCCC1=CCCCC1)C(=O)NCC1OCCCN1S(=O)(=O)c1ccc(F)cc1 (configuration not stated) | 0.0135 | -1.1 | -1.28 | 4.1 | 0.6
O=C(Nc1ccc(N2CCCCCC2)cc1)c1ccccc1Cl | / | -1.5 | -0.321 | 11.4* | 32.2
CC1=C(C(=O)OCc2ccccc2)C(c2cccnc2)n2ncnc2N1 (configuration not stated) | -0.66 | -1.2 | / | 4.2 | -2.0
CC(C)C(c1nnnn1Cc1ccco1)N1CCN(c2nc3ccccc3s2)CC1 (configuration not stated) | / | -3.1 | -0.559 | 3.8 | -1.1
CCc1ccc(/C=N/NC(=O)c2cc(C3CC3)nc3ccc(Br)cc23)s1 | 1.05 | -0.2 | 0.94 | 20.0* | -1.5
Cc1ccc(-c2csc(-c3c[nH]c4ccccc34)n2)c(C)c1 | / | 2.9 | / | 37.1* | 1.9
O=C(/C=C/c1cn(-c2ccccc2)nc1-c1cccnc1)c1ccco1 | 2.65 | -9.9 | -0.848 | 12.0* | 7.5
COc1cc2c(cc1OC)CN(c1nc(CN3CCOCC3)nc3sc4c(c13)CCCC4)CC2 | -2.38 | 0.0 | -1.35 | 3.5 | 1.3
COc1ccc(/C=N/OC(=O)Nc2ccccc2OC)cc1 | 0.605 | -0.6 | -2.02 | 18.9* | -0.7
CC(C)N1CC=C2C(C#N)=C(N)C(C#N)(C#N)C(c3ccccc3)C2C1 (configuration not stated) | -4.22* | -3.6 | -0.119 | 1.5 | /
CCOC(=O)C1=C(C)N(C2CCCCC2)C(=O)C1 | 0.749 | -0.9 | / | 4.3 | -0.2
Cc1nc2c3cc(F)ccc3n(Cc3ccccc3F)c2s1 | -0.000646 | -0.4 | -0.724 | 26.6* | 2.1
COc1cc(-c2nc(CN3CCN(CC(C)C)C(=O)[C@@H]3C)c(C)o2)ccc1F | 0.457 | 0.7 | -0.747 | 1.4 | 1.1
CC(C)S(=O)(=O)c1csc(C(=O)Nc2ccc(F)cc2)c1N | -1.13 | / | -0.429 | / | -1.5
Cc1cc2c(cc(C(=O)OCC(=O)NCc3ccco3)n2C)s1 | / | 1.7 | -0.0658 | 50.9* | 43.9
O=C(Nc1ccc([N+](=O)[O-])cc1)Nc1ccc(N2CCOCC2)c2nonc12 | -0.522 | -0.6 | -0.0093 | 3.8 | -1.6
CCN(CC)c1ccc(/C=N/NC(=O)OC)c(O)c1 | -0.00926 | -0.7 | 1.2 | 4.4 | 0.7
COc1ccc(/C=N/NC(=O)CCn2cnc(-c3ccccc3)c2-c2ccccc2)cc1OC | / | -0.4 | -1.35 | 22.0* | 45.5
Cc1nccc(-c2cccc(NC(=O)Nc3ccc(Cl)cc3)c2)n1 | / | / | -0.201 | / | 0.1
CC(C)(C)C(=O)NC(=S)Nc1sc2c(c1C#N)CCCCC2 | 0.182 | 0.5 | -0.0229 | 4.0 | -1.0
COc1ccc(CC(=O)Nc2ccc(OC)nc2)cc1 | 0.0136 | -2.3 | 0.123 | 5.3 | -1.6
COc1cccc(NC(=O)C2CCCN(S(=O)(=O)c3cccc4cccnc34)C2)c1 (configuration not stated) | / | -0.6 | -0.608 | 2.7 | 1.0
CC(NC(=O)Cc1cccs1)c1ccncc1 (configuration not stated) | / | 1.3 | 0.112 | 4.5 | 0.7
COc1cccc(C(=O)Oc2ccc(N3C(=O)CCC3=O)c(C)c2)c1 | -1.1 | 0.0 | 0.455 | 1.7 | -6.2
Cc1ccc(/C=C/C(=O)N2CCc3ccccc32)o1 | / | -0.2 | -2.7 | 10.3* | /
